Results published in ChEMBL document CHEMBL4304834, “3-Amino-chromanes and Tetrahydroquinolines as Selective 5-HT2B, 5-HT7, or σ1 Receptor Ligands” (ACS Med Chem Lett, 2019).

Assays:
Assay type in all cases: cell-based
[1] = target: T1, 5-hydroxytryptamine receptor 3A (Homo sapiens, UniProt P46098); experiment: Displacement of [3H]-GR65630 from human recombinant 5-HT3 receptor expressed in HEKT cells after 90 mins by microbeta scintillation counting method
T1 sequence (P46098 whole entry): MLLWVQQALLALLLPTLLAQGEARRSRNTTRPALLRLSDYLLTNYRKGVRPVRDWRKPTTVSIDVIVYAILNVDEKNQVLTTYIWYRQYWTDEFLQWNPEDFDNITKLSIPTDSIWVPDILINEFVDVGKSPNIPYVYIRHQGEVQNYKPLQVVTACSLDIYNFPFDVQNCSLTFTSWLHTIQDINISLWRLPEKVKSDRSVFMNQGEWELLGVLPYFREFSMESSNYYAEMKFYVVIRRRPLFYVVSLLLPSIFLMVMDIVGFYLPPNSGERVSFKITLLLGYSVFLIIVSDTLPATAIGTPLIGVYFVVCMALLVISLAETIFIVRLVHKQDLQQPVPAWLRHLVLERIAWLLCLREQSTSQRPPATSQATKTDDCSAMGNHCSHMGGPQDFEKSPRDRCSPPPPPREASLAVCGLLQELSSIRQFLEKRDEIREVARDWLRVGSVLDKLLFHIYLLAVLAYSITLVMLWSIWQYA
Method in brief: (§1)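 Radioligand binding run by the NIMH Psychoactive Drug Screening Program. […] Otherwise Ki comes from sigmoidal curve fits of triplicate measurements in a single experiment, or is averaged over repeated experiments each run in triplicate.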

[2] = target: 5-hydroxytryptamine receptor 5A (Homo sapiens, UniProt P47898); experiment: Displacement of [3H]-LSD from human recombinant 5-HT5A receptor expressed in Flp-In CHO cells after 90 mins by microbeta scintillation counting method; method in brief: as §1
Sequence of 5-hydroxytryptamine receptor 5A (P47898 whole entry): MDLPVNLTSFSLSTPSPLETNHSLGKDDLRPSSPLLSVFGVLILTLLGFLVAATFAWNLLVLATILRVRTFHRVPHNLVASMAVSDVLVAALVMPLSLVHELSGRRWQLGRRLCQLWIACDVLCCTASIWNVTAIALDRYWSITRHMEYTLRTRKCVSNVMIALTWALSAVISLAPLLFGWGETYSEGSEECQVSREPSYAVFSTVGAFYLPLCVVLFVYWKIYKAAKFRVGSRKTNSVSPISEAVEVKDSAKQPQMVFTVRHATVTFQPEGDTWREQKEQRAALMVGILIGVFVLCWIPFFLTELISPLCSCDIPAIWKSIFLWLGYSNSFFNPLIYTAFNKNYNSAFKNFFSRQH

[3] = target: 5-hydroxytryptamine receptor 6 (Homo sapiens, UniProt P50406); experiment: Displacement of [3H]-LSD from human recombinant 5-HT6 receptor expressed in stable HEK cells after 90 mins by microbeta scintillation counting method; method in brief: as §1
Sequence of 5-hydroxytryptamine receptor 6 (P50406 whole entry): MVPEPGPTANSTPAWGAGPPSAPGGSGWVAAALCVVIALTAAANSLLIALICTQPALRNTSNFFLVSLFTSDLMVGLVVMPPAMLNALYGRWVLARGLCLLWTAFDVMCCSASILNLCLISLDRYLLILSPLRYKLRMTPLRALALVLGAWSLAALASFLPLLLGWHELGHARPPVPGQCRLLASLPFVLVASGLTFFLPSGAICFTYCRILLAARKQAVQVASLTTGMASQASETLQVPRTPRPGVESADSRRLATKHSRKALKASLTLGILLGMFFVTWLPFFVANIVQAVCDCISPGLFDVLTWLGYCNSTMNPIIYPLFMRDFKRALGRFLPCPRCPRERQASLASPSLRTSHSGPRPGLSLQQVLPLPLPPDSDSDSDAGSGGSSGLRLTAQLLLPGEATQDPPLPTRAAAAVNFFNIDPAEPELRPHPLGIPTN

[4] = target: T2, Alpha-1B adrenergic receptor (Homo sapiens, UniProt P35368); experiment: Displacement of [3H]-Prazosin from human recombinant adrenergic Alpha1B receptor expressed in HEKT cells after 90 mins by microbeta scintillation counting method
T2 sequence (P35368 whole entry): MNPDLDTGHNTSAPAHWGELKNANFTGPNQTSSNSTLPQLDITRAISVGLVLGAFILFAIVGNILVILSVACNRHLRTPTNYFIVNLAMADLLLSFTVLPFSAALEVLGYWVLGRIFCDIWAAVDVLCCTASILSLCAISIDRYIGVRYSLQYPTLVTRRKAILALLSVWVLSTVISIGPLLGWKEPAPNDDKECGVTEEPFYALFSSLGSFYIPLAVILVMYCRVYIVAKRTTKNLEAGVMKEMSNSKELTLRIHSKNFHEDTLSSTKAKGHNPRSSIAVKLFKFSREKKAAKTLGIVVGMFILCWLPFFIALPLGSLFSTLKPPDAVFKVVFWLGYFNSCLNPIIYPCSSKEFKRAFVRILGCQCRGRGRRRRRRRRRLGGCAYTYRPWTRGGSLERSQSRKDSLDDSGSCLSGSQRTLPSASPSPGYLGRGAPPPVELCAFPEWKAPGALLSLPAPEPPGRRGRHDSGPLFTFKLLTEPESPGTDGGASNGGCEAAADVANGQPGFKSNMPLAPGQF
Method in brief: (§2)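 Radioligand binding was run by the NIMH Psychoactive Drug Screening Program. Compounds were first screened at 10 μM. Those giving ≥50% binding were taken to full competition curves. Ki is reported as pKi from a sigmoidal curve fit of triplicate measurements in a single experiment; the error is the curve-fit error.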

[5] = target: Beta-3 adrenergic receptor (Homo sapiens, UniProt P13945); experiment: Displacement of [3H]-CGP12177 from human recombinant adrenergic Beta3 receptor expressed in Flp-In HEK cells after 90 mins by microbeta scintillation counting method; method in brief: as §1
Sequence of Beta-3 adrenergic receptor (P13945 whole entry): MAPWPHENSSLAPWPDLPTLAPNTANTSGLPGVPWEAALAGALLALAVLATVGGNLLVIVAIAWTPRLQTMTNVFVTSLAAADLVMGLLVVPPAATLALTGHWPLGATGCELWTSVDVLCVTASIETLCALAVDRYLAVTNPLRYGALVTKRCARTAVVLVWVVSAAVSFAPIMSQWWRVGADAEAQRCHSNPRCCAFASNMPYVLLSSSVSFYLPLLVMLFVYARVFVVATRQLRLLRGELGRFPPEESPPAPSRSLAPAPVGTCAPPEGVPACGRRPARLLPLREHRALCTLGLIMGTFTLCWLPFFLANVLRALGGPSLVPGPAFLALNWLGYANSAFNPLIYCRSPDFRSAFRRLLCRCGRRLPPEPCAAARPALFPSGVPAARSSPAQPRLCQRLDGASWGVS

[6] = target: Sodium-dependent dopamine transporter (Homo sapiens, UniProt Q01959); experiment: Displacement of [3H]-Win35428 from human recombinant DAT receptor expressed in stable HEK cells after 90 mins by microbeta scintillation counting method; method in brief: as §2
Sequence of Sodium-dependent dopamine transporter (Q01959 whole entry): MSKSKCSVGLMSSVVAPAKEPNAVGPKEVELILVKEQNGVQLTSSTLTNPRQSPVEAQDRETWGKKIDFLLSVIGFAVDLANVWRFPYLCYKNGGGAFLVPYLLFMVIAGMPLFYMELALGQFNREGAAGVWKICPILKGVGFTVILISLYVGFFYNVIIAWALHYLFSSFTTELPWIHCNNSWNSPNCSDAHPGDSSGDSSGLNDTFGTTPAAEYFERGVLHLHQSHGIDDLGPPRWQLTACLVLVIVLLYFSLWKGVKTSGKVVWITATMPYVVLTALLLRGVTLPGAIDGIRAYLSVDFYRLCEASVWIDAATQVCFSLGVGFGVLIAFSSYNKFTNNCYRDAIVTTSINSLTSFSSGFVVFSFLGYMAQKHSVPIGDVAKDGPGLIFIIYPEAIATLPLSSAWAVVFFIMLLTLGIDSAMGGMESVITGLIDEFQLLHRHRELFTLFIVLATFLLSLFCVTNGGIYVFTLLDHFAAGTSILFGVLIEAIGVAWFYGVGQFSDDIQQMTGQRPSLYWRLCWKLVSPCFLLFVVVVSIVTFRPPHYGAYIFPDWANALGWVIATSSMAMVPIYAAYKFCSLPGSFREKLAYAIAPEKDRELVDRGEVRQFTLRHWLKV

[7] = target: T3, Muscarinic acetylcholine receptor M2 (Homo sapiens, UniProt P08172); experiment: Displacement of [3H]-QNB/[3H]-NMS from human recombinant Muscarinic acetylcholine M2 receptor expressed in stable CHO cells after 90 mins by microbeta scintillation counting method; method in brief: as §2
T3 sequence (P08172 whole entry): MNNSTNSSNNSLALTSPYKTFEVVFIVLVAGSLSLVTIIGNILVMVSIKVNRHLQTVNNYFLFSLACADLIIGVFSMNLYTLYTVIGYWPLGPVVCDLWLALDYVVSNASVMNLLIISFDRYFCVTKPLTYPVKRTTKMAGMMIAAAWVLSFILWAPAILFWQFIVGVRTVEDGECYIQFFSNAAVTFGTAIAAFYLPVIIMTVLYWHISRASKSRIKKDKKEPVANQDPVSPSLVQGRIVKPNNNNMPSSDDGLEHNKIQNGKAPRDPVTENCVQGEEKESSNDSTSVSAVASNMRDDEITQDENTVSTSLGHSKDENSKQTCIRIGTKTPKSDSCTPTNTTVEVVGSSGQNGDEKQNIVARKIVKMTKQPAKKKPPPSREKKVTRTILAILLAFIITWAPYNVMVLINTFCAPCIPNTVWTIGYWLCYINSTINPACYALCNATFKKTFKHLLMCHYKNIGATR

[8] = target: T4, Alpha-1A adrenergic receptor (Homo sapiens) (UniProt P35348); experiment: Displacement of [3H]-Prazosin from human recombinant adrenergic alpha1A receptor expressed in cells at 10 uM after 90 mins by microbeta scintillation counting method relative to control
T4 sequence (whole entry): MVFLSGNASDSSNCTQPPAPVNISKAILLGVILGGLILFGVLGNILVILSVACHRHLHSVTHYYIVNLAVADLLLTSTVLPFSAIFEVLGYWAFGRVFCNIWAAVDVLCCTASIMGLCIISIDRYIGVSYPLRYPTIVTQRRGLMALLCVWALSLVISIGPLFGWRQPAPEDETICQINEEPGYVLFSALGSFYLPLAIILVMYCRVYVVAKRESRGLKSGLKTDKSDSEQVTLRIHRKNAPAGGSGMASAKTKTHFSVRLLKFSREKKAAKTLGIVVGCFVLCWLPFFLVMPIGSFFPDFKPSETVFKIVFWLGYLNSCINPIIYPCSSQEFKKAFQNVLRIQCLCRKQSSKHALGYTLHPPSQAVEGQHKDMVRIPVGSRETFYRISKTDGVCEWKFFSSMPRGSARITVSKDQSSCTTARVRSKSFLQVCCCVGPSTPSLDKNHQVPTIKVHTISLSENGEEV

D(1A) dopamine receptor = D(1A) dopamine receptor (Homo sapiens, UniProt P21728); experiment: Displacement of [3H]-SCH23390 from human recombinant dopamine D1 receptor expressed in HEKT cells at 10 uM after 90 mins by microbeta scintillation counting method relative to control
Sequence of D(1A) dopamine receptor (P21728 whole entry): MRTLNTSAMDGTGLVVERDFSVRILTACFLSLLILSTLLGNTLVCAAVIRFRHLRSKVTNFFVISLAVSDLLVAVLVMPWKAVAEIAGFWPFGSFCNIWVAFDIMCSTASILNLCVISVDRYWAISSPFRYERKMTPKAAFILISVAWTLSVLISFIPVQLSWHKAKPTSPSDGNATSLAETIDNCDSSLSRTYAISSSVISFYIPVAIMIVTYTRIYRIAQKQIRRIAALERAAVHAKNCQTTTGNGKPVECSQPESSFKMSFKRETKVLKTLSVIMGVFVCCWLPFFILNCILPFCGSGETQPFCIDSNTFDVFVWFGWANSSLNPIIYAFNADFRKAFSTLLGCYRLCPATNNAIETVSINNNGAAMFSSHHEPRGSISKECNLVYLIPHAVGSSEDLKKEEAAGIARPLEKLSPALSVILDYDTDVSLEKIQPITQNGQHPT

[9] = target: T5, Muscarinic acetylcholine receptor M2 (Homo sapiens) (UniProt P08172); experiment: Displacement of [3H]-QNB/[3H]-NMS from human recombinant Muscarinic acetylcholine M2 receptor expressed in stable CHO cells at 10 uM after 90 mins by microbeta scintillation counting method relative to control
T5 sequence (whole entry): T3 sequence (P08172 whole entry)

Row | Compound | Ki [1] | Ki [2] | Ki [3] | Ki [4] | Ki [5] | Ki [6] | Ki [7] | inhibition [8] | inhibition (D(1A) dopamine receptor) | inhibition [9]
1 | CC[C@H]1c2ccccc2N(c2ccccc2)C[C@@]1(C)N (racemic) | > 10 µM | > 10 µM | > 10 µM | > 10 µM | 1 µM | 3.16 µM | > 10 µM |  |  | 
2 | C[C@@]12CN(c3ccccc3)c3ccccc3[C@@H]1CCN2 (racemic) | > 10 µM |  | > 10 µM | > 10 µM | > 10 µM | > 10 µM | > 10 µM |  |  | 
3 | CC[C@H]1c2cc(C)ccc2OC[C@@]1(C)N (racemic) | > 10 µM | > 10 µM | > 10 µM | > 10 µM | > 10 µM | > 10 µM | > 10 µM | < 50% | < 50% | < 50%
4 | COc1cc(OC)c2c(c1)OC[C@@]1(C)NCC[C@@H]21 (racemic) | > 10 µM |  | > 10 µM | > 10 µM | > 10 µM | > 10 µM | > 10 µM | < 50% | < 50% | < 50%
5 | CC[C@H]1c2cc(OC)ccc2CC[C@@]1(C)N (racemic) | > 10 µM | 2 µM | > 10 µM | > 10 µM | > 10 µM | 5.01 µM | > 10 µM | < 50% | < 50% | < 50%
